# The list is not random: actives were taken first. Their share in the collection is about 3.1%.
# FN deposition inh: fibronectin deposition inhibition | inhibition, % at 12.6 µM | 0.086% of 350,000 active | AH1F fibroblasts, Alexa488-fibronectin deposition fluorescence, overnight;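 active = mean inhibition across replicates of 30% or more, regardless of how many single replicates reach that level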;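 note: positive control wells lacked labelled fibronectin entirely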
#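 Material: AH1F fibroblasts assembling fluorescent fibronectin matrix; amount: 10000 AH1F cells/well; medium: DMEM, 2% serum; reagent: Alexa488-fibronectin, 24 nM final in well; dosing: single compound dose, delivered by pin transfer; incubation: 1 h adhesion, overnight exposure; detection: fluorescence after three HBSS washes, excitation 485 nm, emission 525 nm; measure: fibronectin deposition inhibition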
# HIV Env fusion: inhibitors of HIV Env-mediated cell fusion | 1.1% of 360,000 active | inhibition, % at 12.3 µM | AID 651610 | HeLa-JRFL Env/CEM21 cell fusion, luciferase;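 active = mean replicate inhibition score of at least 50 and every replicate individually at or above 50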;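 note: 0% = plate neutral controls and 100% = maraviroc near 300 nM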
# FGF22 binding: shifts melting point of recombinant human FGF22; recombinant FGF22 thermal shift, SYPRO orange fluorescence; percent of sucrose octasulfate shift, DMSO zero; Q9HCT0; activity (Tm shift, normalised), % at 9.99 µM; AID 651658; 1.5% of 340,000 active;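 active = mean Tm shift, scaled 0 neutral to 100 positive control, at about 1.3% or above, every replicate too, limit read from the data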
# Target sequence (Q9HCT0 whole entry, looked up): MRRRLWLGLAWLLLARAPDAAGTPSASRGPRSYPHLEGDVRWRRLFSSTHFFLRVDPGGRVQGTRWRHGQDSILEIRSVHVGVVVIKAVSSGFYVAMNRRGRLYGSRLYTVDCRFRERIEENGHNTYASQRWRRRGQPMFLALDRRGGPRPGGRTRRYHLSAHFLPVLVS
# EWS-Fli block: EWS/Fli transcriptional activity inhibition. A673 NR0B1-luciferase reporter, viability-normalised. inhibition, % at 12.6 µM. 0.67% of 350,000 active. AID 651661;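 active = mean inhibition of at least 50% after viability correction, with every replicate also passing that limit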;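 note: firefly luciferase signal divided by Alamar Blue viability fluorescence both relative to DMSO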
# PAX8 inh HTS: PAX8 transcriptional activity inhibition | RMG-I TPO-luciferase reporter, SteadyGlo, 24 h | inhibition, % at 12.6 µM | 1.2% of 360,000 active | AID 652154;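 active = mean replicate inhibition at least 60% with every replicate also reaching 60%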;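 note: luciferase light reporting Pax8 driven TPO promoter activity; plate controls were median of neutral control wells for no effect and mitoxantrone controls for full effect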
# PGC1a acetyl inh: PGC1a acetylation modulation, inhibitor mode | inhibition, % at 15.6 µM | AID 651687 | U2OS PGC1a acetylation, AlphaScreen anti-acetyl-lysine; with virally co-expressed GCN5 acetyltransferase | 0.17% of 350,000 active;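 active = every replicate shows inhibition of at least 40%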;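 note: 0% = neutral control wells and 100% = positive control wells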
# An asterisk follows results filed as active; · = no result given; ! = not confirmed by another sample; [ ] = dose if it differs, or a comment.
SMILES,FN deposition inh,HIV Env fusion,FGF22 binding,EWS-Fli block,PAX8 inh HTS,PGC1a acetyl inh
O=C(CCl)N(Cc1ccccc1)c1ccccc1,·,26,0,73*,108*,·
COc1cccc(C(=O)N/N=C(/c2ccccc2)c2ccccn2)c1,3,23,·,·,65*,2
NC(=O)[C@H]1CC2(CC(c3cccc(NC(=O)COc4ccc(Cl)cc4)c3)=NO2)CN1C(=O)Cc1ccc([N+](=O)[O-])cc1 (stereo partly specified),-7,12,0,13,76*,·
O=C(O)C[C@H]1C[C@@H]2c3cc(NC(=O)Nc4ccccc4F)ccc3O[C@@H]2[C@H](CO)O1,·,3[16.7 µM],0,-3,-7,9
O=C(Cc1ccc(Cl)cc1Cl)Nc1ccncc1,·,73*,0,29,27,·
CN1c2ccc(C#Cc3ccc(F)cc3)cc2[C@@H]2[C@@H](CCN2S(=O)(=O)c2ccccc2F)[C@H]1CO,-23,·,0,7,1,6
CC(C)(C)c1ccc(C(=O)c2c[nH]c(C(=O)O)c2)cc1,-1,-62,0,-107,-71,4
COC(=O)[C@]12C[C@H](CC(=O)NCC3CCCCC3)C(=O)N(CCC3=CCCCC3)C1=C[C@H](C(C)(C)C)O[C@@H]2C,12,71*,0,11,33,·
COc1ccc(CNCCNC(=O)c2nonc2N)cc1OC,·,-51,·,·,·,·
C[C@H](CO)N1C[C@H](C)[C@H](CN(C)Cc2ccccc2)Oc2cc(-c3ccccc3)ccc2S1(=O)=O,9,79*[16.7 µM],·,15,·,-9
COc1ccc(S(=O)(=O)N(C)C[C@@H]2Oc3cc(Br)ccc3S(=O)(=O)N([C@H](C)CO)C[C@@H]2C)cc1,-5,57*!,-1,7,0,-16
CCN(c1ccc(OC)cc1)S(=O)(=O)c1cc(-c2cc(C)no2)ccc1C(C)C,8,25,0,13,34,-24
COc1ccc(S(=O)(=O)Nc2ccc3c(c2)CC(=O)N([C@@H](C)CO)C[C@@H](C)[C@H](CN(C)C(=O)Nc2ccc(F)cc2)O3)cc1,·,-22[16.7 µM],0,-1,1,-1
CC(=O)Nc1ccc(C(=O)OCC(=O)NCc2ccc3c(c2)OCO3)cc1,0,1,43*,8,-5,-3
Cc1cccc(C)c1OCC(=O)OC/C(O)=C(\C#N)c1nc2ccccc2[nH]1,-10,·,0,9,69*,-27
CN1CCN(c2nc3c(c(=O)[nH]c(=O)n3C)n2Cc2cccc(Br)c2)CC1,4,-4,0,-1,-7,0
O=C(NC1CCCC1)C(c1ccccc1)n1c(-c2cccs2)nc2ccccc21 (stereo unspecified),3,30,0,-7,-12,·
CC12C=CC3(O1)C(C(=O)N(c1ccccc1)C3C(=O)NC1CCCC1)C2C(N)=O (stereo unspecified),8,-24,·,·,4,4
Cc1ccccc1NC(=O)c1cc([N+](=O)[O-])ccc1NCCN1C(=O)CCC1=O,2,11,43*,9,16,-21
O=C(c1cc2sccc2n1Cc1ccc(F)cc1)N1CCN(c2nc3ccccc3s2)CC1,8,87*,·,·,1,-4
O=C(/C=C/c1ccco1)Nc1cccc(C(=O)Nc2ccccc2C(=O)O)c1,-2,88*,0,-3,-4,-3
C[C@H](CO)N1C[C@H](C)[C@H](CN(C)Cc2ccc(C(F)(F)F)cc2)OCCCC[C@H](C)Oc2ccc(NS(=O)(=O)c3ccc(F)cc3)cc2C1=O,6,8[16.7 µM],-1,73*,106*,17
Cc1ccc(C)c(-n2c(SCC(=O)N3CCC(C(=O)O)CC3)nnc2-c2cccc(Cl)c2)c1,10,15,44*,1,-19,·
CCC(=O)N1CC2(CN(C(=O)Cc3ccccc3)C2)c2c(n(C)c3cc(OC)ccc23)[C@H]1CO,·,·,0,-9,7,·
NC(=O)C1CCN(C(=O)c2cc3c(s2)CCCC3)CC1,9,-41,43*,-23,·,10
O=C(C[C@@H]1CC[C@H]2[C@@H](COC[C@@H](O)CN2Cc2ccc(Oc3ccccc3)cc2)O1)N1CCc2ccccc2C1,·,21[16.7 µM],0,44,80*,-17
O=C(O)CCCn1cc(NC(=O)COc2ccc([N+](=O)[O-])cc2)cn1,·,-8,43*,-6,14,·
